We go through 7 molecules from ChEMBL document CHEMBL1133551, “Non-depolarizing neuromuscular blocking activity of bisquaternary amino di- and tripeptide derivatives” (J Med Chem, 2000).

Assay [1] deals with Felis catus. The assay is described as follows: Onset time was measured for NMB activity in anesthetized cats. It is filed as functional. Put shortly: (§1)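 Anesthetized, ventilated cats, tibialis anterior twitch evoked by sciatic nerve stimulation at 0.1 Hz; iv doses giving 80-95% block. Onset is injection to the first maximally depressed twitch. Duration is injection to 90% spontaneous recovery relative to predrug twitch.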

Assay [2] has as its system Felis catus. The assay is described as follows: Duration (90%) measured for NMB activity in anesthetized cats. It is filed as functional. The method, boiled down:
as §1

Assay [3] deals with Felis catus. The assay is described as follows: Inhibitory potency in anesthetized cats. The class given is functional. Put shortly: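 Cats of either sex (1.9-2.6 kg), anesthetized i.p. with α-chloralose 80 mg/kg plus pentobarbitone 5 mg/kg and ventilated with room air, 37 ± 1 °C. Sciatic nerve stimulated at 0.1 Hz (0.25-ms supramaximal pulses), tibialis anterior twitch recorded. Increasing doses given iv (jugular) at 30-60-min intervals.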

The species named for assay [4] is Gallus gallus. The experiment in a line: Dose causing 50% block of muscle twitch in isolated chick biventer cervicis muscle (Increase in baseline tension). The settings on record: Muscle tissue, read-out: ED50 (the source's name).
Assay [5] concerns Felis catus. The assay is described as follows: Recovery time (25-75 %) measured for NMB activity in anesthetized cats. The class given is functional, organism-based. Put shortly:
as §1

Assay [6] relates to Felis catus. The assay is described as follows: Inhibition of stimulated vagus nerve-induced bradycardia in anesthetized cats. The class given is functional. The method, boiled down:
(§2)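 Anesthetized cats. Every 100 s the vagus nerve was stimulated for 10 s at 2-5 Hz to evoke bradycardia, and the cervical sympathetic nerve was stimulated to evoke nictitating membrane contraction. Near the end of experiments, logarithmically increasing iv doses were given at 100-s intervals. Doses giving 50% block were obtained by regression and interpolation.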

Assay [7] is described as follows: (§3) Dose causing 50% block of muscle twitch in isolated chick biventer cervicis muscle. It is filed as functional. The following applies: Gallus gallus, Muscle tissue; read-out: ED50 (the source's name). Put shortly:
(§4)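 Isolated chick biventer cervicis nerve-muscle preparation; bath fluid gassed with 5% CO2 in O2, pH 7.4. Motor nerves stimulated at 0.1 Hz with 0.2-ms rectangular pulses at supramaximal voltage to give indirect twitches. Concentration-twitch inhibition lines fitted by least squares, and the concentration producing 50% twitch block (µM) was read off.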

Assay [8] is filed under the species Gallus gallus. The experiment in a line: -logED50 value for chick biventer determined. The class given is functional. The method, boiled down: as §4
The species named for assay [9] is Gallus gallus. The assay is described as §3. The class given is functional, Muscle tissue. Put shortly:
as §4

The species entered for assay [10] is Felis catus. The assay is described as follows: Inhibition of superior cervical nerve-induced contractions of the nictitating membrane. The class given is functional. The method, boiled down:
as §2

For assay [11], the species on record is Felis catus. The assay is described as follows: Inhibition of stimulated vagus nerve-induced bradycardia. The class given is functional. Put shortly:
as §2

Assay [12] deals with Felis catus. The experiment in a line: Inhibitory potency in anesthetized cats, and Onset time is reported. The class given is functional. The method, boiled down:
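Anesthetized cats (alpha-chloralose/pentobarbitone i.p., ventilated, 37 ± 1 °C). Tibialis anterior twitch evoked via sciatic nerve at 0.1 Hz, 0.25-ms supramaximal pulses. Increasing i.v. (jugular) doses at 30-60-min intervals. ED50 interpolated from log dose lines over 15-85% block. Onset, from injection to first maximally depressed twitch, measured at doses giving 80-95% block.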

Assay [13] can be described thus: Dose causing 50% block of muscle twitch in isolated chick biventer cervicis muscle (Increase in baseline tension). The settings on record: Gallus gallus, Muscle tissue; read-out: ED50 (the source's name).
Assay [14] deals with Monkey. The experiment in a line: Onset time was measured for NMB activity in anesthetized rhesus monkeys. It is filed as functional, Cercopithecidae. Put shortly:
(§5)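 Anesthetized, ventilated Rhesus monkeys; iv dosing at 3 × the 90% blocking dose. Onset is injection to the first maximally depressed twitch. Duration is injection to 90% spontaneous recovery versus predrug twitch.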

Assay [15] deals with Felis catus. The experiment in a line: Inhibition of superior cervical nerve-induced contractions of the nictitating membrane in anesthetized cats. It is filed as functional. Put shortly: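 Cats of either sex (1.9-2.6 kg), anesthetized with i.p. alpha-chloralose 80 mg/kg plus pentobarbitone 5 mg/kg, ventilated to keep arterial pH 7.3-7.4, 37 ± 1 °C. Nictitating membrane contractions evoked by cervical sympathetic nerve stimulation, recorded every 100 s. Logarithmically increasing doses injected into the jugular vein at 100-s intervals; 50%-blocking dose obtained by regression and interpolation.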

Assay [16] relates to Monkey. The assay is described as follows: Recovery time (25-75 %) measured for NMB activity in anesthetized rhesus monkeys. It is filed as functional, organism-based. The following applies: Cercopithecidae. Put shortly: as §5
The test system of assay [17] is Monkey. The experiment in a line: Duration (90%) measured for NMB activity in anesthetized rhesus monkeys. The class given is functional, Cercopithecidae. Put shortly:
as §5

The test system of assay [18] is Monkey. The assay is described as follows: Inhibitory potency in anesthetized rhesus monkeys. It is filed as functional. The settings on record: Cercopithecidae, in Macaca mulatta.
For assay [19], the system named is Felis catus. The experiment in a line: Inhibition of superior cervical nerve-induced contractions of the nictitating membrane in anesthetized cats; Pre- and post-block increases in twitch tension and short-lived muscle fasciculations 20-30 s after dosing. It is filed as functional, organism-based. The method, boiled down: as §2

Turning to `COc1ccc(CC2c3cc(OC)c(OC)cc3CC[N+]2(C)CCC(=O)OCCCCCOC(=O)CC[N+]2(C)CCc3cc(OC)c(OC)cc3C2Cc2ccc(OC)c(OC)c2)cc1OC` (stereo unspecified), in the assay on Felis catus [1], the Onset is 5.8 min. Also, in the assay with Felis catus [2], the Duration is 19.4 min. Further, the ED50 in the assay on Felis catus [3] is 0.1 µmol/kg; in the assay with Felis catus [6], 1.6 µmol/kg. Also, the EC50 in the assay filed under Gallus gallus [4] turned out to be 410 nM. In the assay with Felis catus [5], this molecule registered a Recovery of 5.9 min.
Take `C[N+]1(CCNC(=O)C(Cc2ccccc2)NC(=O)C[N+]2(C)CCCCC2)CCOCC1` (stereo unspecified): the EC50 in [7] was determined as 407000 nM. In the assay listed under Gallus gallus [8], the pCB50 turned out to be 3.39.
Turning to `C[N+](C)(C)CC(=O)NCC(=O)NCC[N+]1(C)CCOCC1`, the EC50 in the assay listed under Gallus gallus [9] (Gallus gallus, Muscle tissue, read-out: ED50 (the source's name)) was more than 390000 nM.
Take `O=C(C[N+]1(Cc2ccc([N+](=O)[O-])cc2)CCCCC1)NC(Cc1ccccc1)C(=O)NCC[N+]1(Cc2ccc([N+](=O)[O-])cc2)CCOCC1.[Br-].[Br-]` (stereo unspecified): the ED50 in the assay filed under Gallus gallus [9] was 19800 nM; in the assay on Felis catus [3], 10.1 µmol/kg; in the assay listed under Felis catus [10], more than 11.2 µmol/kg; in the assay listed under Felis catus [11] it was 0.8 µmol/kg.
In the assay with Felis catus [1], `CC(=O)O[C@H]1C[C@@H]2CC[C@@H]3[C@H](CC[C@@]4(C)[C@H]3C[C@H]([N+]3(C)CCCCC3)[C@@H]4OC(C)=O)[C@@]2(C)C[C@@H]1[N+]1(C)CCCCC1` [PANCURONIUM] registered an Onset of 4.1 min. Moreover, the Duration in the assay with Felis catus [2] amounted to 11.7 min. The ED50 with Felis catus [12] worked out at 0.03 µmol/kg; with Felis catus [6], 0.07 µmol/kg. In the assay filed under Gallus gallus [8], this molecule showed a pCB50 of 6.7. In the assay on Felis catus [5], the Recovery was 4 min. In addition, the EC50 in [13] came out at 200 nM.
In the case of `C=CC[N+]1([C@H]2C[C@H]3[C@@H]4CC[C@H]5C[C@H](O)[C@@H](N6CCOCC6)C[C@]5(C)[C@H]4CC[C@]3(C)[C@H]2OC(C)=O)CCCC1` [ROCURONIUM], the Onset in the assay with Felis catus [1] is listed as 2 min; with Monkey [14], 3.1 min. Moreover, the Duration in the assay on Felis catus [2] is listed as 8.3 min; with Monkey [17], 13.6 min. The ED50 with Felis catus [15] is 0.16 µmol/kg; in the assay with Felis catus [12], 0.25 µmol/kg; in the assay with Felis catus [6] it was 2.17 µmol/kg. Also, the Recovery in the assay on Monkey [16] is 5 min; with Felis catus [5], 2.9 min. This molecule also returned a pCB50 in the assay listed under Gallus gallus [8] of 6.12. The EC50 in assay [13] stood at 760 nM.
As to `C[N+](C)(C)CCOC(=O)CCC(=O)OCC[N+](C)(C)C` [SUXAMETHONIUM], the Onset in the assay on Felis catus [1] came out at 1.7 min; with Monkey [14] it was 1.5 min. The Duration in the assay with Felis catus [2] is 5.7 min; in the assay with Monkey [17], 9.7 min. In the assay with Monkey [18], this molecule displayed an ED90 of 5.04 µmol/kg. Further, the ED50 with Felis catus [3] was 0.11 µmol/kg; in the assay on Felis catus [19], “Pre- and post-block increases in twitch tension and short-lived muscle fasciculations 20-30 s after dosing”. Also, the Recovery was determined as 2.9 min in the assay on Monkey [16] and 1.9 min in the assay on Felis catus [5]. For the same molecule, in the assay filed under Gallus gallus [4], the EC50 worked out at 540 nM.
